Experimental data pooled from the literature.
Protocols differ between the studies behind these lines.
G protein-coupled receptor 88: G protein-coupled receptor 88 (Homo sapiens, UniProt Q9GZN0)
PRKAA1: 5'-AMP-activated protein kinase catalytic subunit alpha-1 (PRKAA1, Homo sapiens, UniProt Q13131)
Cnr2: Cannabinoid receptor 2 (Cnr2, Mus musculus, UniProt P47936)

SMILES | target | assay | test system | conditions | endpoint | result
CCC[C@@H](C)COc1ccc([C@@H](CO)C(=O)N[C@H](C)c2ccccc2)cc1 | G protein-coupled receptor 88 | cAMP, agonist, TR-FRET | CHO | – | Emax | 105%
CC(C)C[C@H](NC(=O)[C@H]1O[C@@H]1C(=O)O)C(=O)NCCCCN=C(N)N | Procathepsin L (CTSL, Homo sapiens, UniProt P07711) | enzyme activity, inhibitor | – | 500 pM | inhibition | 13%
Cc1nc2c(=O)n(C)c(=O)nc-2n(C)n1 | Protein disulfide-isomerase (P4HB, Homo sapiens, UniProt P07237) | thermal stability, DSF | – | 1 µM | ΔTm | -1.43 °C
CCCC#Cc1ccc([C@@H](CO)C(=O)N[C@H](C)c2ccccc2)cc1 | G protein-coupled receptor 88 | cAMP, agonist, TR-FRET | – | – | Emax | 92%
COc1ncccc1-c1cnn2ccc(N3CCN(C(=O)OC(C)C)CC3)nc12 | Cyclin-dependent kinase 13 (CDK13, Homo sapiens, UniProt Q14004) | binding, competition with immobilised ligand | – | 1 µM | remaining binding | 95%
C#Cc1n[nH]c2c(-c3cn([C@@H](C)c4ccccn4)c(=O)[nH]c3=O)cc(F)cc12 | Protein kinase C theta type (PRKCQ, Homo sapiens, UniProt Q04759) | enzyme activity, inhibitor | – | 0.1 µM | inhibition | 13.6%
Cc1nn(C)cc1-c1nc2c(N3CCN(Cc4ccc(Cl)cc4)CC3)c(Cl)cnc2[nH]1 | PRKAA1 | binding, competition with immobilised ligand | – | 1 µM | remaining binding | 2.4%
Nc1ncc(-c2nc(N3CCOCC3)nc(N3CCOCC3)n2)c(C(F)F)n1 | PRKAA1 | cell-free assay, competition with immobilised ligand | – | 10 µM | remaining binding | 91%
Cn1cc(-c2cccc(N3CCc4c(sc5c4CC(C)(C)C5)C3=O)c2CO)cc(Nc2ccncn2)c1=O | Platelet-derived growth factor receptor alpha (PDGFRA, Homo sapiens, UniProt P16234, T674I) | enzyme activity, inhibitor | – | 1 µM | inhibition | -4%
CC[C@H](C)COc1ccc([C@@H](CO)C(=O)N[C@H](C)c2ccccc2)cc1 | G protein-coupled receptor 88 | cAMP, agonist, TR-FRET | – | – | Emax | 88%
CCOC(=O)C(CC)(CCCSCCOCCOCCOCCNC(=O)OC(C)(C)C)NC(=O)c1ccc(C2CC2)c(Cc2ccc(F)cc2)n1 (centres unmarked) | Cnr2 | cAMP, agonist | – | – | Emax | 87%
CCCCCOc1ccc([C@@H](CO)C(=O)N[C@H](C)c2ccccc2)cc1 | G protein-coupled receptor 88 | cAMP, agonist, TR-FRET | CHO | – | Emax | 103%
CCOC(=O)[C@](CC)(CCC[S+]([O-])CCOCCOCCNC(=O)OC(C)(C)C)NC(=O)c1ccc(C2CC2)c(Cc2ccc(F)cc2)n1 (some centres unmarked) | Cnr2 | cAMP, agonist | – | – | Emax | 79%
Cn1cc(-c2cc(F)cc(N3CCn4c(cc5c4CCCC5)C3=O)c2CO)cc(Nc2ccc(N3CCN(C4COC4)CC3)cn2)c1=O | Platelet-derived growth factor receptor alpha (PDGFRA, Homo sapiens, UniProt P16234) | enzyme activity, inhibitor | – | 0.1 µM | inhibition | 23%
